Each structure is given as a SMILES string. Values after ≈ are worked out from the molar mass of the structure shown.

The record followed here is ChEMBL document CHEMBL1144169, “Synthesis and cytotoxic activity of heterocyclic ring-substituted betulinic acid derivatives” (Bioorg Med Chem Lett, 2008).

In assay [1] the test system is DU-145. The experiment in a line: Cytotoxicity against human DU145 cells after 72 hrs by MTT assay. The class given is functional, cell-based. Particulars: DU-145, 72 h. In outline:
(§1)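 Cells harvested from 70–80% confluent cultures by trypsin/EDTA and seeded at 5000 cells/well in DMEM for 24 h. Compounds were dissolved in DMSO and diluted in medium to 0.5–20, with final DMSO below 1%. After 72 h at CO2, MTT was added for 3 h at 37 °C. Medium was replaced with DMSO and OD read at 540 nm. IC50 ± SD, three independent experiments.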
For orientation: Tetrazolium assays rely on reduction of a dye to a coloured formazan, in cell work by metabolically active cells.

Assay [2] has as its system SW-620. In words: Cytotoxicity against human SW620 cells after 72 hrs by MTT assay. The class given is functional, cell-based. Particulars: SW-620, 72 h. In short, it runs like this:
as §1

Assay [3] deals with HBL-100. In words: Cytotoxicity against human HBL100 cells after 72 hrs by MTT assay. The class given is functional, cell-based. The conditions noted are these: HBL-100, 72 h. In outline: as §1
The subject of assay [4] is MIA PaCa-2. In words: Cytotoxicity against human MIA PaCa2 cells after 72 hrs by MTT assay. The class given is functional, cell-based. The conditions noted are these: MIA PaCa-2, 72 h. In outline: as §1
Assay [5] deals with A549. In words: Cytotoxicity against human A549 cells after 72 hrs by MTT assay. The class given is functional, cell-based. The conditions noted are these: A549, 72 h. In short, it runs like this:
as §1

The subject of assay [6] is K562. The experiment in a line: Cytotoxicity against human K-562 cells after 72 hrs by MTT assay. The class given is functional, cell-based. The conditions noted are these: K562, 72 h.
For assay [7], the system named is NIH3T3. In words: Cytotoxicity against mouse NIH3T3 cells after 72 hrs by MTT assay. The class given is cell-based. The conditions noted are these: NIH3T3, 72 h. In short, it runs like this:
as §1

Assay [8] relates to PA-1. In words: Cytotoxicity against human PA-1 cells after 72 hrs by MTT assay. The class given is functional, cell-based. Particulars: PA-1, 72 h. In outline: as §1
The test system of assay [9] is NIH3T3. In words: Selectivity index, ratio of IC50 for mouse NIH3T3 cells to IC50 for human SW620 cells. The class given is functional.
Assay [10] relates to MIA PaCa-2. In words: Selectivity index, ratio of IC50 for mouse NIH3T3 cells to IC50 for human MIA PaCa2 cells. The class given is functional.

With `C=C(C)[C@@H]1CC[C@]2(C(=O)O)CC[C@]3(C)[C@H](CC[C@@H]4[C@@]5(C)Cc6c([nH]c7c(F)cccc67)C(C)(C)[C@@H]5CC[C@]43C)[C@@H]12`, the IC50 – broadly, the concentration at which inhibition is half-maximal – in [1] was more than 20 µg/mL; in assay [2], more than 20 µg/mL; in [3], 3.5 µg/mL (≈ 6.41 µM); in [4], 3.3 µg/mL (≈ 6.05 µM); in [5] it was 3 µg/mL (≈ 5.5 µM); in assay [6] it was 8.7 µg/mL (≈ 15.9 µM). The molecule also displayed an IC50 in assay [7] of 2.1 µg/mL (≈ 3.85 µM).

Regarding `C=C(C)[C@@H]1CC[C@]2(C(=O)O)CC[C@]3(C)[C@H](CC[C@@H]4[C@@]5(C)Cc6c([nH]c7ccc(OC)cc67)C(C)(C)[C@@H]5CC[C@]43C)[C@@H]12`, the IC50 was determined as 5.8 µg/mL (≈ 10.4 µM) in [8]; 5.75 µg/mL (≈ 10.3 µM) in assay [1]; 8.4 µg/mL (≈ 15.1 µM) in [2]; 12.8 µg/mL (≈ 22.9 µM) in assay [3]; 6.4 µg/mL (≈ 11.5 µM) in assay [4]; 8.2 µg/mL (≈ 14.7 µM) in assay [5]. Also, the IC50 was more than 20 µg/mL in [6] and 7.5 µg/mL (≈ 13.4 µM) in [7].

Take `C=C(C)[C@@H]1CC[C@]2(C(=O)NCC(=O)O)CC[C@]3(C)[C@H](CC[C@@H]4[C@@]5(C)Cc6c([nH]c7ccccc67)C(C)(C)[C@@H]5CC[C@]43C)[C@@H]12`: the IC50 is 3 µg/mL (≈ 5.13 µM) in assay [8]; 7 µg/mL (≈ 12 µM) in [1]; 8.7 µg/mL (≈ 14.9 µM) in [2]; more than 20 µg/mL in assay [3]; 0.67 µg/mL (≈ 1.15 µM) in [4]; 3.53 µg/mL (≈ 6.04 µM) in assay [5]. The IC50 in [6] was 11.9 µg/mL (≈ 20.4 µM); in [7] it was 0.68 µg/mL (≈ 1.16 µM).

In the case of `C=C(C)[C@@H]1CC[C@]2(C(=O)O)CC[C@]3(C)[C@H](CC[C@@H]4[C@@]5(C)Cc6c([nH]c7ccc(F)cc67)C(C)(C)[C@@H]5CC[C@]43C)[C@@H]12`, the IC50 in assay [8] was more than 20 µg/mL; in assay [1] it was more than 20 µg/mL; in assay [2], 9.16 µg/mL (≈ 16.8 µM); in [3], more than 20 µg/mL; in assay [4] it was 17.4 µg/mL (≈ 31.9 µM); in assay [5] it was 17.8 µg/mL (≈ 32.6 µM). Moreover, the IC50 in assay [6] was 10.9 µg/mL (≈ 20.1 µM); in assay [7] it was more than 20 µg/mL.

In the case of `C=C(C)[C@@H]1CC[C@]2(C(=O)O)CC[C@]3(C)[C@H](CC[C@@H]4[C@@]5(C)Cc6c([nH]c7c(Cl)cccc67)C(C)(C)[C@@H]5CC[C@]43C)[C@@H]12`, the IC50 in assay [8] worked out at 6.39 µg/mL (≈ 11.4 µM); in [1], 11.7 µg/mL (≈ 20.7 µM); in assay [2] it was 2 µg/mL (≈ 3.56 µM); in assay [3] it was 11.8 µg/mL (≈ 21 µM); in [4], 11.6 µg/mL (≈ 20.6 µM); in assay [5], 8.7 µg/mL (≈ 15.5 µM). Moreover, the values for the IC50 in assay [6] and in [7] were 9.26 µg/mL (≈ 16.5 µM) and 11.8 µg/mL (≈ 21 µM), respectively. Moreover, the “Ratio IC50” value in [9] is 6.

Regarding `CC(C)[C@@H]1CC[C@]2(C(=O)O)CC[C@]3(C)[C@H](CC[C@@H]4[C@@]5(C)Cc6c([nH]c7ccc(Cl)cc67)C(C)(C)[C@@H]5CC[C@]43C)[C@@H]12`, the IC50 in assay [8] was 6.6 µg/mL (≈ 11.7 µM); in [1] it was 6.5 µg/mL (≈ 11.5 µM); in assay [2] it was 5.9 µg/mL (≈ 10.5 µM); in assay [3], more than 20 µg/mL; in assay [4], 15.2 µg/mL (≈ 26.9 µM); in assay [5], 8.8 µg/mL (≈ 15.6 µM). Moreover, the values for the IC50 in assay [6] and in assay [7] were more than 20 µg/mL and 19 µg/mL (≈ 33.7 µM), respectively.

On to `CC(C)[C@@H]1CC[C@]2(C(=O)O)CC[C@]3(C)[C@H](CC[C@@H]4[C@@]5(C)Cc6c([nH]c7ccc(F)cc67)C(C)(C)[C@@H]5CC[C@]43C)[C@@H]12`, for which the half-inhibitory concentration (IC50) is more than 20 µg/mL in assay [8]; more than 20 µg/mL in assay [1]; 7.28 µg/mL (≈ 13.3 µM) in assay [2]; more than 20 µg/mL in assay [3]; 8.4 µg/mL (≈ 15.3 µM) in assay [4]; 8.89 µg/mL (≈ 16.2 µM) in assay [5]. For the same molecule, the IC50 in [6] is 14 µg/mL (≈ 25.6 µM); in assay [7] it was 14.6 µg/mL (≈ 26.6 µM).

Regarding `C=C(C)[C@@H]1CC[C@]2(C(=O)O)CC[C@]3(C)[C@H](CC[C@@H]4[C@@]5(C)Cc6c([nH]c7ccccc67)C(C)(C)[C@@H]5CC[C@]43C)[C@@H]12`, the IC50 in assay [8] was 6.01 µg/mL (≈ 11.4 µM); in [1], 8.86 µg/mL (≈ 16.8 µM); in assay [2] it was 5.15 µg/mL (≈ 9.76 µM); in [3], 10.3 µg/mL (≈ 19.5 µM); in assay [4], 6.7 µg/mL (≈ 12.7 µM); in [5] it was 7.6 µg/mL (≈ 14.4 µM). For the same molecule, the IC50 amounted to 10 µg/mL (≈ 19 µM) in assay [6] and 6.9 µg/mL (≈ 13.1 µM) in assay [7].

For `C=C(C)[C@@H]1CC[C@]2(C(=O)O)CC[C@]3(C)[C@H](CC[C@@H]4[C@@]5(C)Cc6c([nH]c7cc(Cl)cc(Cl)c67)C(C)(C)[C@@H]5CC[C@]43C)[C@@H]12`, the IC50 in [8] is more than 20 µg/mL; in [1] it was more than 20 µg/mL; in [2], more than 20 µg/mL; in assay [3], more than 20 µg/mL; in assay [4], more than 20 µg/mL; in assay [5] it was 5.5 µg/mL (≈ 9.22 µM). Also, the values for the half-inhibitory concentration (IC50) in assay [6] and in assay [7] were more than 20 µg/mL and 4.1 µg/mL (≈ 6.87 µM), respectively.

With `CC(C)[C@@H]1CC[C@]2(C(=O)O)CC[C@]3(C)[C@H](CC[C@@H]4[C@@]5(C)Cc6c(n(C)c7ccccc67)C(C)(C)[C@@H]5CC[C@]43C)[C@@H]12`, the IC50 was more than 20 µg/mL in assay [8]; more than 20 µg/mL in assay [1]; more than 20 µg/mL in [2]; 14.1 µg/mL (≈ 26 µM) in assay [3]; 5.4 µg/mL (≈ 9.93 µM) in assay [4]; 6.5 µg/mL (≈ 12 µM) in [5]. The half-inhibitory concentration (IC50) in assay [6] was 10.8 µg/mL (≈ 20 µM); in [7], more than 20 µg/mL.

For the molecule `CC(C)[C@@H]1CC[C@]2(C(=O)O)CC[C@]3(C)[C@H](CC[C@@H]4[C@@]5(C)Cc6c(oc7ccccc67)C(C)(C)[C@@H]5CC[C@]43C)[C@@H]12`, the IC50 was more than 20 µg/mL in assay [8]; more than 20 µg/mL in assay [1]; more than 20 µg/mL in assay [2]; more than 20 µg/mL in [3]; 8.8 µg/mL (≈ 16.6 µM) in [4]; 7.1 µg/mL (≈ 13.4 µM) in assay [5]. For the same molecule, the IC50 in assay [6] was found to be 15.3 µg/mL (≈ 28.8 µM); in [7] it was 20 µg/mL (≈ 37.7 µM).

With `C=C(C)[C@@H]1CC[C@]2(C(=O)O)CC[C@]3(C)[C@H](CC[C@@H]4[C@@]5(C)Cc6c([nH]c7ccc(Cl)cc67)C(C)(C)[C@@H]5CC[C@]43C)[C@@H]12`, the IC50 in assay [8] is 2.5 µg/mL (≈ 4.45 µM); in assay [1] it was 4.9 µg/mL (≈ 8.72 µM); in assay [2] it was 2.7 µg/mL (≈ 4.8 µM); in assay [3] it was 11.8 µg/mL (≈ 20.9 µM); in [4] it was 2.44 µg/mL (≈ 4.34 µM); in [5] it was 7.14 µg/mL (≈ 12.7 µM). Besides, the IC50 in assay [6] came out at 9.61 µg/mL (≈ 17.1 µM); in assay [7] it was 4.6 µg/mL (≈ 8.18 µM). Further, the “Ratio IC50” value in assay [10] is reported as 2.

In the case of `C=C(C)[C@@H]1CC[C@]2(C(=O)O)CC[C@]3(C)[C@H](CC[C@@H]4[C@@]5(C)Cc6c(n(C)c7ccccc67)C(C)(C)[C@@H]5CC[C@]43C)[C@@H]12`, the IC50 in assay [8] was more than 20 µg/mL; in assay [1], 20 µg/mL (≈ 36.9 µM); in assay [2] it was more than 20 µg/mL; in assay [3], 19.5 µg/mL (≈ 36 µM); in [4] it was 5.34 µg/mL (≈ 9.86 µM); in assay [5], 6.9 µg/mL (≈ 12.7 µM). Besides, the IC50 in assay [6] stood at 7.73 µg/mL (≈ 14.3 µM); in [7], 15.1 µg/mL (≈ 27.9 µM).

Turning to `C=C(C)[C@@H]1CC[C@]2(C(=O)NCC(=O)O)CC[C@]3(C)[C@H](CC[C@@H]4[C@@]5(C)Cc6c([nH]c7ccc(Cl)cc67)C(C)(C)[C@@H]5CC[C@]43C)[C@@H]12`, the IC50 was 6.66 µg/mL (≈ 10.8 µM) in [8]; 10.3 µg/mL (≈ 16.7 µM) in [1]; 10.4 µg/mL (≈ 16.8 µM) in assay [2]; 16.5 µg/mL (≈ 26.6 µM) in assay [3]; 10.7 µg/mL (≈ 17.3 µM) in assay [4]; 12.4 µg/mL (≈ 20 µM) in [5]. For the same molecule, the IC50 in assay [6] was more than 20 µg/mL; in [7] it was 11.2 µg/mL (≈ 18.1 µM).

In the case of `C=C(C)[C@@H]1CC[C@]2(C(=O)O)CC[C@]3(C)[C@H](CC[C@@H]4[C@@]5(C)CC[C@H](O)C(C)(C)[C@@H]5CC[C@]43C)[C@@H]12` [BETULINIC ACID], the IC50 in assay [8] is 11.5 µg/mL (≈ 25.2 µM); in [1] it was more than 20 µg/mL; in assay [2], 13.3 µg/mL (≈ 29 µM); in assay [3], 5.02 µg/mL (≈ 11 µM); in [4] it was 10.3 µg/mL (≈ 22.6 µM); in [5], 3 µg/mL (≈ 6.57 µM). Also, the figures for the IC50 in [6] and in assay [7] were 3.25 µg/mL (≈ 7.12 µM) and 4.37 µg/mL (≈ 9.57 µM), respectively.
